Values after ≈ are worked out from the molar mass of the structure shown.
Experiments:
[1] = Plasma concentration in healthy human at […], po after 4 hrs; assay type: ADME, organism-based; parameters: route oral
Method in brief: (§1)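 Healthy nonsmoking Japanese men, 20-45 y, given one oral 400 mg suspension dose. Blood drawn at 0-72 h, spun at 1,600 × g for 10 min at 4°C, plasma kept at −20°C. Drug measured by validated LC/MS/MS, linear 0.005-5 μg/ml. Values are mean ± SD, n = 28. Cmax, Tmax and t1/2,z are model-independent; AUC0-24 by trapezoidal method.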

[2] = Ratio of epithelial lining fluid AUC (0 to 24 hrs) to plasma AUC (0 to 24 hrs) in healthy human at 400 mg, po administered as single dose
Homo sapiens [3] = experiment: Toxicity in healthy human assessed as lymphocytes count in bronchoalveolar fluid at […], po administered as single dose after 8 hrs; assay type: organism-based, Lung; parameters: route oral; conditions: in vivo
Method in brief: (§2)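 Healthy Japanese male never-smokers, aged 20 to 45 years with normal BMI, got one open-label oral 400 mg suspension dose. Four subjects per time group had one fiber-optic bronchoscopic BAL at the assigned post-dose time. The first aliquot was discarded and the last three were pooled. BAL fluid was held on ice and spun at 400 × g for 5 min at 4°C. Pellet cells were counted by hemocytometer, with a differential count on a stained cytocentrifuge preparation.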

Homo sapiens [4] = experiment: Toxicity in healthy human assessed as alveolar macrophage count in bronchoalveolar fluid at 400 mg, po administered as single dose after 2 hrs; conditions: in vivo
Homo sapiens [5] = experiment: Toxicity in healthy human assessed as alveolar macrophage count in bronchoalveolar fluid at 400 mg, po administered as single dose after 6 hrs; conditions: in vivo
Homo sapiens [6] = experiment: Toxicity in healthy human assessed as eosinophil count in bronchoalveolar fluid at […], po administered as single dose after 2 hrs; assay type: organism-based, Lung; parameters: route oral; conditions: in vivo; method in brief: as §2
[7] = Ratio of AUC (0 to 24 hrs) in […] healthy epithelial lining fluid to MIC90 for Moraxella catarrhalis; assay type: functional
[8] = Plasma concentration in healthy human at […], po after 6 hrs; assay type: ADME, organism-based; parameters: route oral; method in brief: as §1
[9] = AUC (0 to 24 hrs) in plasma of healthy human at 400 mg, po administered as single dose by linear trapezoidal method
[10] = Ratio of AUC (0 to 24 hrs) in […] healthy epithelial lining fluid to MIC90 for Haemophilus influenzae; assay type: functional
Homo sapiens [11] = experiment: Toxicity in healthy human assessed as other cellular fractions in bronchoalveolar fluid at 400 mg, po administered as single dose after 2 hrs; conditions: in vivo
[12] = Drug level in alveolar macrophages of healthy human at […], po administered as single dose after 10 hrs; assay type: ADME, organism-based, Macrophage; parameters: route oral; conditions: read-out: Drug uptake
Method in brief: (§3)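 One oral 400 mg suspension dose; four volunteers lavaged at each time (2-24 h). Cell pellet from the pooled 2nd-4th aspirates was counted (hemocytometer, stained cytospin differential). Drug in cell suspension measured by HPLC, divided by AM volume assuming 2.42 μl/10^6 cells. Cmax and Tmax are model-independent, based on mean concentrations at each time.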

[13] = Drug level in epithelial lining fluid of healthy human at […] administered as single dose after 2 hrs; assay type: ADME, organism-based; parameters: route oral; conditions: po, read-out: Drug uptake
Method in brief: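 Four healthy male volunteers per BAL time (2-24 h) after one oral 400 mg suspension dose. Single bronchoscopic lavage; first aliquot discarded, next three pooled. Supernatant separated at 400 × g, 5 min, 4°C, and drug assayed by LC/MS/MS. ELF level = CBAL × urea plasma/urea BAL, with urea corrected for blood contamination via RBC ratio. PK parameters are model-independent, based on the mean concentration at each time.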

[14] = AUC (0 to 24 hrs) in epithelial lining fluid of healthy human at 400 mg, po administered as single dose by linear trapezoidal method
[15] = Ratio of drug level in alveolar macrophages to plasma in healthy human at 400 mg, po administered as single dose after 4 hrs
[16] = Tmax in epithelial lining fluid of healthy human at 400 mg, po administered as single dose
Staphylococcus aureus = experiment: Antimicrobial activity against methicillin susceptible Staphylococcus aureus; assay type: functional
Homo sapiens [17] = experiment: Toxicity in healthy human assessed as eosinophil count in bronchoalveolar fluid at 400 mg, po administered as single dose after 4 hrs; conditions: in vivo
Haemophilus influenzae = experiment: Antimicrobial activity against Haemophilus influenzae; assay type: functional
[18] = Tmax in alveolar macrophages of healthy human at 400 mg, po administered as single dose
[19] = Ratio of alveolar macrophages AUC (0 to 24 hrs) to plasma AUC (0 to 24 hrs) in healthy human at 400 mg, po administered as single dose
Homo sapiens [20] = experiment: Toxicity in healthy human assessed as lymphocytes count in bronchoalveolar fluid at […], po administered as single dose after 6 hrs; assay type: organism-based, Lung; parameters: route oral; conditions: in vivo; method in brief: as §2
[21] = Terminal-phase half-life in plasma of healthy human at 400 mg, po administered as single dose; conditions: read-out: beta t1/2 (converted)
[22] = Cmax in alveolar macrophages of healthy human at 400 mg, po administered as single dose
[23] = Ratio of drug level in epithelial lining fluid to plasma in healthy human at […], po administered as single dose after 6 hrs; assay type: ADME, organism-based; parameters: route oral
Method in brief: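 For each subject, ELF or AM drug level after the single oral 400 mg dose is divided by the plasma level sampled at the BAL time (2-24 h). Ratios are summarized per four-subject group.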

[24] = Plasma concentration in healthy human at […], po after 2 hrs; assay type: ADME, organism-based; parameters: route oral; method in brief: as §1
[25] = AUC (0 to 24 hrs) in alveolar macrophages of healthy human at 400 mg, po administered as single dose by linear trapezoidal method
[26] = Drug level in alveolar macrophages of healthy human at […], po administered as single dose after 2 hrs; assay type: ADME, organism-based, Macrophage; parameters: route oral; conditions: read-out: Drug uptake; method in brief: as §3
Homo sapiens [27] = experiment: Toxicity in healthy human assessed as lymphocytes count in bronchoalveolar fluid at […], po administered as single dose after 12 hrs; assay type: organism-based, Lung; parameters: route oral; conditions: in vivo; method in brief: as §2
Homo sapiens [28] = experiment: Toxicity in healthy human assessed as eosinophil count in bronchoalveolar fluid at 400 mg, po administered as single dose after 6 hrs; conditions: in vivo
Homo sapiens [29] = experiment: Toxicity in healthy human assessed as eosinophil count in bronchoalveolar fluid at 400 mg, po administered as single dose after 12 hrs; conditions: in vivo
Homo sapiens [30] = experiment: Toxicity in healthy human assessed as alveolar macrophage count in bronchoalveolar fluid at 400 mg, po administered as single dose after 8 hrs; conditions: in vivo

concentration at 4 h [1]: 575 ng/mL | Kp [2]: 20.3 | concentration at 6 h [8]: 540 ng/mL | AUC(0-t) at 24 h [9]: 10500 ng·h/mL | concentration at 10 h [12]: 108 µg/mL | concentration at 2 h [13]: 16700 ng/mL | AUC(0-t) at 24 h [14]: 212 µg·h/mL | Kp at 4 h [15]: 201 | Tmax [16]: 2 h | MIC90 (Staphylococcus aureus): ≤ 0.063 µg/mL | MIC90 (Haemophilus influenzae): 8 µg/mL (≈ 9.51 µM) | Tmax [18]: 12 h | Kp [19]: 245 | half-life [21]: 1050 min | Cmax [22]: 176 µg/mL | Kp at 6 h [23]: 27 | concentration at 2 h [24]: 646 ng/mL | AUC(0-t) at 24 h [25]: 2560 µg·h/mL | concentration at 2 h [26]: 61 µg/mL
SMILES: CC[C@H]1OC(=O)[C@H](C)C(=O)[C@H](C)[C@@H](O[C@@H]2O[C@H](C)C[C@H](N(C)C)[C@H]2O)[C@@]2(C)C[C@@H](C)/C(=N\C(C)=O)[C@H](C)[C@@H](OC/C(=N\OCc3ccc(-n4cccn4)nc3)CO2)[C@]1(C)O [MODITHROMYCIN]
Activity (Homo sapiens [3]): 9.3% | Activity (Homo sapiens [4]): 84.8% | Activity (Homo sapiens [5]): 86.9% | Activity (Homo sapiens [6]): 0% | RatioAUC/MIC [7]: 424.8 | RatioAUC/MIC [10]: 26.6 | Activity (Homo sapiens [11]): 0% | Activity (Homo sapiens [17]): 0.1% | Activity (Homo sapiens [20]): 13% | Activity (Homo sapiens [27]): 13.3% | Activity (Homo sapiens [28]): 0% | Activity (Homo sapiens [29]): 0.9% | Activity (Homo sapiens [30]): 90.4%

Reference: ChEMBL document CHEMBL1240362, “Intrapulmonary pharmacokinetics of S-013420, a novel bicyclolide antibacterial, in healthy Japanese subjects” (Antimicrob Agents Chemother, 2010)
